Reference: ChEMBL document CHEMBL2396650, “A potent small-molecule inhibitor of the MDM2-p53 interaction (MI-888) achieved complete and durable tumor regression in mice” (J Med Chem, 2013)
The source made the active and inactive calls. The rule behind the calls is not given here.

How the values were obtained:
Liver microsomes [1] = test: Half life in rat liver microsomes; type: ADME, Microsome
In short: (§1)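 Half-life determined by incubation in mouse, rat and human liver microsomes; T1/2 in minutes.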

Liver = test: Half life in mouse liver microsomes; type: ADME, Microsome; in short: as §1
Liver microsomes [2] = test: Half life in human liver microsomes; type: ADME, Microsome; in short: as §1
SJSA-1 [3] = test: Antitumor activity against human SJSA1 cells xenografted in SCID mouse assessed as upregulation of MDM2 expression in tumor at 100 mg/kg, po measured at 24 hrs by Western blot analysis; type: functional, organism-based; set-up: dose 100 mg/kg
[4] = Antitumor activity against human RS4:11 cells xenografted in mouse assessed as tumor growth inhibition at 200 mg/kg, po qd administered for 3 weeks measured after 4 days relative to vehicle-treated control; type: functional; details: read-out: TGI
In short: (§2)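 RS4;11 acute leukemia xenografts in mice; dosing began when tumors averaged 150 mm3. Oral gavage of 100 or 200 mg/kg once daily for 3 weeks. Tumor volume tracked during and after dosing; body weight and signs of toxicity monitored throughout.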

SJSA-1 [5] = test: Antitumor activity against human SJSA1 cells xenografted in SCID mouse assessed as upregulation of p53 expression in tumor at 100 mg/kg, po measured at 24 hrs by Western blot analysis; type: functional, organism-based; set-up: dose 100 mg/kg
SJSA-1 [6] = test: Antitumor activity against human SJSA1 cells xenografted in SCID mouse assessed as tumor growth inhibition at 30 mg/kg, po qd measured after 2 weeks; type: functional, organism-based; set-up: dose 30 mg/kg
RS4-11 = test: Antitumor activity against human RS4:11 cells xenografted in mouse assessed as tumor regression at 200 mg/kg, po qd administered for 3 weeks measured after 26 days; type: functional, organism-based; set-up: dose 200 mg/kg; in short: as §2
SJSA-1 [7] = test: Antitumor activity against human SJSA1 cells xenografted in SCID mouse assessed as upregulation of p21 expression in tumor at 100 mg/kg, po measured at 3 to 6 hrs by Western blot analysis; type: functional, organism-based; set-up: dose 100 mg/kg
Rattus norvegicus [8] = test: Half life in Sprague-Dawley rat at 25 mg/kg, po; type: ADME, organism-based; set-up: dose 25 mg/kg, route oral; details: in vivo
Rattus norvegicus [9] = test: AUC (0 to t) in Sprague-Dawley rat at 25 mg/kg, po; type: ADME, organism-based, Plasma; set-up: dose 25 mg/kg, route oral; details: in vivo
SJSA-1 [10] = test: Induction of apoptosis in human SJSA1 cells xenografted in SCID mouse assessed as PARP cleavage at 100 mg/kg, po measured at 24 hrs by Western blot analysis; type: functional, organism-based; set-up: dose 100 mg/kg
SJSA-1 [11] = test: Antitumor activity against human SJSA1 cells xenografted in SCID mouse assessed as upregulation of p21 expression in tumor at 100 mg/kg, po measured at 24 hrs by Western blot analysis; type: functional, organism-based; set-up: dose 100 mg/kg
Rattus norvegicus [12] = test: Cmax in Sprague-Dawley rat at 25 mg/kg, po; type: ADME, organism-based; set-up: dose 25 mg/kg, route oral; details: in vivo
SJSA-1 [13] = test: Induction of apoptosis in human SJSA1 cells xenografted in SCID mouse assessed as caspase-3 cleavage at 100 mg/kg, po measured at 1 to 6 hrs by Western blot analysis; type: functional, organism-based; set-up: dose 100 mg/kg
SJSA-1 [14] = test: Antitumor activity against human SJSA1 cells xenografted in SCID mouse assessed as tumor regression at 100 mg/kg, po qd administered for 2 weeks measured for 60 days; type: functional, organism-based; set-up: dose 100 mg/kg
SJSA-1 [15] = test: Antitumor activity against human SJSA1 cells xenografted in SCID mouse assessed as upregulation of MDM2 expression in tumor at 100 mg/kg, po measured at 3 to 6 hrs by Western blot analysis; type: functional, organism-based; set-up: dose 100 mg/kg
SJSA-1 [16] = test: Antitumor activity against human SJSA1 cells xenografted in SCID mouse assessed as tumor growth inhibition at 10 mg/kg, po qd measured after 2 weeks; type: functional, organism-based; set-up: dose 10 mg/kg
SJSA-1 [17] = test: Induction of apoptosis in human SJSA1 cells xenografted in SCID mouse assessed as caspase-3 cleavage at 100 mg/kg, po measured at 24 hrs by Western blot analysis; type: functional, organism-based; set-up: dose 100 mg/kg
SJSA-1 [18] = test: Induction of apoptosis in human SJSA1 cells xenografted in SCID mouse assessed as PARP cleavage at 100 mg/kg, po measured at 1 to 6 hrs by Western blot analysis; type: functional, organism-based; set-up: dose 100 mg/kg
SJSA-1 [19] = test: Antitumor activity against human SJSA1 cells xenografted in SCID mouse assessed as tumor growth inhibition at 100 mg/kg, po qd administered for 2 weeks measured after 5 days relative to vehicle-treated control; type: functional; details: read-out: TGI
Mus musculus [20] = test: Toxicity in SCID mouse xenografted with human SJSA1 cells assessed as sign of toxicity at 10 to 100 mg/kg, po qd measured after 2 weeks; type: organism-based, SJSA-1; set-up: dose 10-100 mg/kg, route oral; details: in vivo, 336 h
Mus musculus [21] = test: Toxicity in SCID mouse xenografted with human SJSA1 cells assessed as body weight loss at 10 to 100 mg/kg, po qd measured after 2 weeks; type: organism-based, SJSA-1; set-up: dose 10-100 mg/kg, route oral; details: in vivo, 336 h
SJSA-1 [22] = test: Antitumor activity against human SJSA1 cells xenografted in SCID mouse assessed as tumor growth inhibition at 100 mg/kg, po qd administered for 2 weeks measured after 10 days; type: functional, organism-based; set-up: dose 100 mg/kg
SJSA-1 [23] = test: Antitumor activity against human SJSA1 cells xenografted in SCID mouse assessed as upregulation of p53 expression in tumor at 100 mg/kg, po measured at 3 to 6 hrs by Western blot analysis; type: functional, organism-based; set-up: dose 100 mg/kg
[24] = Antitumor activity against human RS4:11 cells xenografted in mouse assessed as tumor growth inhibition at 100 mg/kg, po qd administered for 3 weeks measured after 4 days relative to vehicle-treated control; type: functional; details: read-out: TGI; in short: as §2
Mus musculus [25] = test: Toxicity in mouse xenografted with human RS4:11 cells assessed as body weight loss at 100 to 200 mg/kg, po qd after 3 weeks; type: organism-based, RS4:11 cell; set-up: dose 100-200 mg/kg, route oral; details: in vivo, 504 h; in short: as §2
Mus musculus [26] = test: Toxicity in mouse xenografted with human RS4:11 cells assessed as sign of toxicity at 100 to 200 mg/kg, po qd after 3 weeks; type: organism-based, RS4:11 cell; set-up: dose 100-200 mg/kg, route oral; details: in vivo, 504 h; in short: as §2

CC(C)(C)C[C@@H]1N[C@@H](C(=O)N[C@H]2C[C@@H](O)C2)[C@H](c2cccc(Cl)c2F)[C@]12C(=O)Nc1cc(Cl)ccc12
t1/2 (Liver microsomes [1]): 0.368 h
t1/2 (Liver): 0.343 h
t1/2 (Liver microsomes [2]): 0.513 h

CC(C)(C)C[C@@H]1N[C@@H](C(=O)N[C@H]2CC[C@H](O)C2)[C@H](c2cccc(Cl)c2F)[C@]12C(=O)Nc1cc(Cl)ccc12
t1/2 (Liver microsomes [1]): 0.352 h
t1/2 (Liver): > 1 h
t1/2 (Liver microsomes [2]): 0.918 h

CC(C)(C)C[C@H]1N[C@@H](C(=O)NCC[C@H](O)CO)[C@H](c2cccc(Cl)c2)[C@@]12C(=O)Nc1cc(Cl)c(F)cc12
t1/2 (Liver microsomes [1]): 0.337 h
t1/2 (Liver): > 1 h
t1/2 (Liver microsomes [2]): > 1 h

CC(C)(C)C[C@@H]1N[C@@H](C(=O)N[C@H]2C[C@@](C)(O)C2)[C@H](c2cccc(Cl)c2F)[C@]12C(=O)Nc1cc(Cl)ccc12
Activity (SJSA-1 [3]): inactive
inhibition in vivo at 200 mg/kg [4]: 80%
Activity (SJSA-1 [5]): inactive
TGI (SJSA-1 [6]): Active
Activity (RS4-11): Active
Activity (SJSA-1 [7]): Active
t1/2 (Rattus norvegicus [8]): 3.2 h
AUCt (Rattus norvegicus [9]): 14900 ng·h/mL
Activity (SJSA-1 [10]): Active
Activity (SJSA-1 [11]): inactive
Cmax (Rattus norvegicus [12]): 1726 ng/mL
Activity (SJSA-1 [13]): inactive
t1/2 (Liver microsomes [1]): > 1 h
Activity (SJSA-1 [14]): Active
Activity (SJSA-1 [15]): Active
TGI (SJSA-1 [16]): inactive
Activity (SJSA-1 [17]): Active
t1/2 (Liver): > 1 h
Activity (SJSA-1 [18]): inactive
inhibition in vivo at 100 mg/kg (SJSA-1 [19]): > 70%
Activity (Mus musculus [20]): Non-toxic
Activity (Mus musculus [21]): Non-toxic
TGI (SJSA-1 [22]): Active
Activity (SJSA-1 [23]): Active
inhibition in vivo at 100 mg/kg [24]: 61%
Activity (Mus musculus [25]): Non-toxic
Activity (Mus musculus [26]): Non-toxic

CC(C)(C)C[C@@H]1N[C@@H](C(=O)N[C@H]2C[C@](C)(O)C2)[C@H](c2cccc(Cl)c2F)[C@]12C(=O)Nc1cc(Cl)ccc12
t1/2 (Liver microsomes [2]): > 1 h

CC(C)(C)C[C@@H]1N[C@@H](C(=O)N[C@H]2C[C@H](O)C2)[C@H](c2cccc(Cl)c2F)[C@]12C(=O)Nc1cc(Cl)ccc12
t1/2 (Liver microsomes [1]): 0.318 h
t1/2 (Liver): > 1 h
t1/2 (Liver microsomes [2]): 0.902 h

CC(C)(C)C[C@@H]1N[C@@H](C(=O)NCC(C)(C)O)[C@H](c2cccc(Cl)c2F)[C@]12C(=O)Nc1cc(Cl)ccc12
t1/2 (Liver microsomes [1]): > 1 h
t1/2 (Liver): > 1 h
t1/2 (Liver microsomes [2]): > 1 h

CC(C)(C)C[C@@H]1N[C@@H](C(=O)NCC[C@H](O)CO)[C@H](c2cccc(Cl)c2F)[C@]12C(=O)Nc1cc(Cl)ccc12
t1/2 (Rattus norvegicus [8]): 3.4 h
AUCt (Rattus norvegicus [9]): 2140 ng·h/mL
Cmax (Rattus norvegicus [12]): 675 ng/mL
t1/2 (Liver microsomes [1]): 0.272 h
t1/2 (Liver): > 1 h
t1/2 (Liver microsomes [2]): > 1 h

CC(C)(C)C[C@@H]1N[C@@H](C(=O)N[C@H]2CC[C@@H](O)C2)[C@H](c2cccc(Cl)c2F)[C@]12C(=O)Nc1cc(Cl)ccc12
t1/2 (Liver microsomes [1]): 0.0633 h
t1/2 (Liver): 0.025 h
t1/2 (Liver microsomes [2]): 0.067 h
